High-throughput results (PubChem BioAssay)
Most compounds without a hit are left out; they make up all but 1.5% or so of the library.
SIRT5 block: blocks human SIRT5 desuccinylation of peptide; Q9NXA8; Purified SirT5, succinyl-peptide AMC, trypsin-coupled fluorescence; inhibition, % at 15 µM; 330,000 tested, 1.1% active; in the data active = inhibition above about 15%
Target sequence (Q9NXA8 whole entry, looked up): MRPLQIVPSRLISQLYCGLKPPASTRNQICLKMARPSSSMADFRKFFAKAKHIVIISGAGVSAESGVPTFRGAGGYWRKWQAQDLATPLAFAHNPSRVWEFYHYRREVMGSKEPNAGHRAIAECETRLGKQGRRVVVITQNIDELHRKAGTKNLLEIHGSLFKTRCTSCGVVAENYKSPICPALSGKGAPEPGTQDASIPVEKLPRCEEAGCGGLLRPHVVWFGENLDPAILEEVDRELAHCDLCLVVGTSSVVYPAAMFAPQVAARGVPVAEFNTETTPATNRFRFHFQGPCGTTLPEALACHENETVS
PKA-R1A activ: activates the PKA-R1A holoenzyme complex | PKA-R1A dissociation, Cy5-IP20 fluorescence polarization; scaled: DMSO 0%, 113 µM cGMP 100% | 340,000 tested, 0.083% active | P00514+P68181 | activation, % at 11.4 µM;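 active = percent activation above the mean of all tested compounds plus 3 SD, cut at about 19% in these data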;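 also: higher means more PKAc released from R1A so a rise in polarization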
S100A4 MyoIIA: blocks human S100A4 binding to myosin IIA peptide; S100A4/TAMRA-MyoIIA peptide fluorescence polarization; inhibition, % at 10.7 µM; 360,000 tested, 0.14% active; AID 652163;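 active = mean inhibition of at least 70% across replicates, with every replicate also reaching that level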
Target sequence (P26447 whole entry, looked up): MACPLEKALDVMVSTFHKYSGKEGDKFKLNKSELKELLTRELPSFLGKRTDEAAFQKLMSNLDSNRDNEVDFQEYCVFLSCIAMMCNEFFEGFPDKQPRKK
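Material: S100A4 monomer (human). Medium: Calcium-containing HEPES buffer, pH 7.2. Probe or stimulus: labelled myosin peptide probe, 5 nM. Compound dosing: one concentration per compound. Timing: polarization read 5 min after assay mix addition, stable 5–60 min. Benchmarks: DMSO as neutral control, TFP as positive control.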
CRFBP-R2 block: blocks CRF-induced signaling of the CRF-BP/CRF-R2 complex; 350,000 tested, 0.59% active; HEK293 CRF-R2/CRF-BP, CRF-induced calcium fluorescence; AID 588475; inhibition, % at 11.8 µM;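 active = inhibition of the ligand-induced calcium signal above about 50% at the single tested concentration, limit read from the data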
PKA-R2B activ: PKA-R2B complex activation; P22694+P31323; 340,000 tested, 0.079% active; activation, % at 11.4 µM; PKA-R2B holoenzyme dissociation, Cy5-IP20 fluorescence polarization; R2B truncated from residue 108, S112A mutant; 0% DMSO only, 100% 113 µM cGMP;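 active = activation above a cutoff set at the mean over all compounds plus 3 SD, cut at about 18% in these data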;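 also: higher means more holoenzyme dissociation and a rise in polarization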
An asterisk follows results filed as active; / = no result given; ! = repeats disagree.

SMILES	SIRT5 block	PKA-R1A activ	S100A4 MyoIIA	CRFBP-R2 block	PKA-R2B activ
COC(=O)c1cn(CCCNC(=O)Nc2ccccc2)nn1	-3	/	2	/	/
CNC[C@H]1Oc2ccc(NC(=O)Nc3cccc4ccccc34)cc2C(=O)N([C@@H](C)CO)C[C@@H]1C	12	/	-6	/	/
COc1cc(NC(=S)NCCC(c2ccccc2)c2ccccc2)c(OC)cc1Cl	/	-1	/	65*	-9
Nc1nn2c(C(F)(F)F)cc(=O)[nH]c2c1N=Nc1cccc(F)c1	/	-3	/	87*	-5
O=C(/C=C/c1ccc([N+](=O)[O-])cc1)OCC(=O)c1ccc[nH]1	23*	-4	-17	1	7
C[C@@H]1CCCCO[C@H](CN(C)C)[C@H](C)CN([C@@H](C)CO)C(=O)c2cc(NC(=O)CCC(F)(F)F)ccc2O1	-2	/	-22	/	/
Cc1ccc(CN2CC(C(=O)NCCCSc3ccccc3)CC2=O)cc1 (stereo not drawn)	6	2	2	56*	-1
Cc1noc(C)c1S(=O)(=O)N(C)C[C@@H]1Oc2ccc(NC(=O)C3CC3)cc2CC(=O)N([C@@H](C)CO)C[C@H]1C	6	/	142*	/	/
CCCNC(=O)C[C@@H]1CC[C@H]2[C@@H](COC[C@H](O)CN2C(=O)Nc2cccc(Cl)c2)O1	2	/	-21	/	/
CSc1ccccc1NC(=O)c1cc(CC(C)C)on1	4	-10	1	63*	-1
C[C@H](CO)N1C[C@H](C)[C@H](CN(C)Cc2ccc3c(c2)OCO3)Oc2ccc(NC(=O)CCN3CCOCC3)cc2C1=O	-5	/	-3	/	/
COC(=O)C(CCC(C(=O)OC)N1C(=O)c2ccccc2C1=O)N1C(=O)c2ccccc2C1=O (stereo not drawn)	/	-11	7	0	-2
COc1cccc(-c2ccc([C@H]3[C@H]4CN(C(=O)C5CCCCC5)CC(=O)N4[C@H]3CO)cc2)c1	0	/	11	/	/
CC(=O)C1=C(c2cccc([N+](=O)[O-])c2)N(C(C)=O)n2c(C)nnc2S1	-1	-11	12	54*	5
C[C@@H]1CN([C@@H](C)CO)C(=O)Cc2cc(NS(=O)(=O)c3cn(C)cn3)ccc2O[C@@H]1CN(C)Cc1ccc(Cl)c(Cl)c1	-2	/	12	/	/
C[C@H]1CCCCO[C@H](CN(C)Cc2ccccc2)[C@@H](C)CN([C@@H](C)CO)C(=O)c2cc(N(C)C)ccc2O1	0	/	3	/	/
O=C(Nc1ccccc1F)c1cc2c(s1)-c1ccccc1S(=O)(=O)C2	24*	-1	1	4	-2
CCCN(C)C[C@H]1Oc2cc(-c3ccccc3OC)ccc2S(=O)(=O)N([C@H](C)CO)C[C@H]1C	-14	/	-9	/	/
CC(=O)Oc1ccc(N2C(=O)c3cccc4c([N+](=O)[O-])ccc(c34)C2=O)cc1	-2	-4	0	75*	8
CC(C)C#Cc1ccc2c(c1)O[C@H](CN(C)Cc1ccccc1)[C@@H](C)CN([C@H](C)CO)S2(=O)=O	1	/	4	/	/
CN1[C@@H]2c3ccc(-c4cccc(F)c4)c(=O)n3C[C@@H]2[C@@H](CO)[C@@H]1C(=O)NC1CCCCC1	1	/	-5	/	/
COC(=O)c1cc(OC)c(OC)cc1NC(=O)c1c(-c2ccccc2Cl)noc1C	/	-12	/	63*	0
COc1ccccc1NC(=O)C(Sc1ccccc1)c1ccccc1 (stereo not drawn)	/	-12	/	33	-7
CCn1nc(C)c(NC(=O)c2ccc(Cl)cc2)c1C	-2	-6	0	-11	0
Cc1ccccc1C(=O)NCCN1CCOCC1	-5	-4	1	-3	3
SMILES	SIRT5 block	PKA-R1A activ	S100A4 MyoIIA	CRFBP-R2 block	PKA-R2B activ
CN(C)CC(=O)N[C@H]1C=C[C@@H](CC(=O)NCCN2CCCCC2)O[C@H]1CO	1	/	-3	/	/
Cc1cccc(-c2ccc([C@@H]3[C@@H](CO)N4CCCCN(S(=O)(=O)c5ccccc5F)C[C@H]34)cc2)c1	21*	/	-10	/	/
O=C(Nc1ccc2c(c1)OCO2)N[C@H]1CC[C@@H](CCNC(=O)C2CCCCC2)O[C@@H]1CO	5	/	9	/	/
C[C@H]1CN([C@@H](C)CO)C(=O)c2cccc(NC(=O)Nc3ccc(F)cc3)c2O[C@H]1CN(C)S(=O)(=O)c1ccccc1	-1	/	13	/	/
COC(=O)c1cc(OC)c(OC)cc1NC(=O)c1ccco1	/	-10	/	76*	-5
CCC/C=C/c1ccc(CN2C(C)C(=O)N(Cc3cn(CCC4OCCCO4)nn3)CCS2(=O)=O)cc1 (stereo not drawn)	22*	0	1	7	-3
O=C(NNC(=O)c1cccc(S(=O)(=O)Nc2ccccc2F)c1)c1ccncc1	18*	9	-2	-38	7
Cc1ccc(-n2cc(CN3CCN(Cc4nccn4C)CC3)c(-c3ccc(F)cc3)n2)cc1	112*	-10	3	-9	-2
CCOC(=O)Cc1csc(NC(=S)NC(=O)c2ccc([N+](=O)[O-])cc2)n1	/	3	/	57*	-4
CCCCCCCNC1=CC(=O)CC(c2ccccc2)C1 (stereo not drawn)	-4	-5	-1	15	1
Cc1ccccc1-c1ccccc1[C@@H]1[C@@H](C#N)N(C(=O)c2ccccc2)[C@H]1CO	-5	/	1	/	/
Fc1cccc(Nc2ncnc3sccc23)c1	-6	4	-6	-10	-3
C[C@H]1CN([C@@H](C)CO)C(=O)c2c(c3ccccc3n2C)-c2ccccc2CO[C@@H]1CN(C)C(=O)c1ccncc1	-4	/	-1	/	/
COc1ccccc1OCC(=O)Nc1ccc(S(=O)(=O)N2CCCCCC2)cc1	-1	3	-2	-28	-6
Cc1sc(NC(=O)c2ccco2)c(C(c2ccccc2)N2CCC(C)CC2)c1C (stereo not drawn)	18*	0	2	-28	-9
